The nature of data set [1]: Selectivity index, ratio of Ki for human CatL to Ki for Trypanosoma brucei rhodesiense rhodesain. The essentials: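 Ki(hCatL)/Ki(RD). Fluorimetric assays at 25 °C: RD in 50 mM sodium acetate pH 5.5; hCatL in 50 mM Tris pH 6.5; both buffers with 5 mM EDTA, 200 mM NaCl, 0.005% Brij35. Ki derived from IC50 by Cheng-Prusoff. Each value is the mean of two measurements, each done in duplicate.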

Data set [2] is described as follows: Solubility of the compound at pH 6.5 by LYSA. The data set is classed as physicochemical. The following applies: buffer. The essentials: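 Lyophilization solubility assay at pH 6.5.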
The target of another data set is Procathepsin L (Homo sapiens, UniProt P07711). Briefly: Inhibition of human CatL using Cbz-Phe-Arg-AMC as substrate measured over 30 mins by fluorimetric method. Summed up: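 Human cathepsin L in a fluorimetric assay in 50 mM Tris pH 6.5, 5 mM EDTA, 200 mM NaCl, 0.005% Brij35 at 25 °C. Ki was calculated from IC50 by Cheng-Prusoff. Value is the average of two measurements, each in duplicate.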
Procathepsin L, sequence (P07711 whole entry): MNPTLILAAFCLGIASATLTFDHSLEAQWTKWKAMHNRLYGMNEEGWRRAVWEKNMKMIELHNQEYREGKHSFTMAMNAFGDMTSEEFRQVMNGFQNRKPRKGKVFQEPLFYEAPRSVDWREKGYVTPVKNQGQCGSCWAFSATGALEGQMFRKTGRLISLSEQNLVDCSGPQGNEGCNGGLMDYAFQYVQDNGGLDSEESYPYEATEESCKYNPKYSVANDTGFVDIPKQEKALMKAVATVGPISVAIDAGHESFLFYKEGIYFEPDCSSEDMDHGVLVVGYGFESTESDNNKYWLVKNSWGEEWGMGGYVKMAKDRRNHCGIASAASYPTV

The nature of data set [3]: Selectivity index, ratio of IC50 for rat L6 cells to IC50 for bloodstream form of Trypanosoma brucei rhodesiense STIB 900. Type of data set: toxicity. The following applies: read-out: Ratio IC50. The essentials: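 Ratio of L-6 rat skeletal myoblast IC50 to T. b. rhodesiense STIB 900 bloodstream trypomastigote IC50, both from Alamar Blue growth-inhibition assays. Each IC50 is the mean of at least 2 measurements.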

Another data set concerns the target Rhodesain (Trypanosoma brucei rhodesiense, UniProt Q95PM0). The data set can be described thus: Inhibition of Trypanosoma brucei rhodesiense rhodesain using Cbz-Phe-Arg-AMC as substrate by fluorimetric method. Summed up: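 Fluorescence-based assay run at 25 °C in 50 mM sodium acetate pH 5.5 with 5 mM EDTA, 200 mM NaCl and 0.005% Brij35. IC50 values were converted to Ki with the Cheng-Prusoff equation. Values are the average of two measurements, each done in duplicate.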

Another data set deals with L6. Briefly: Cytotoxicity against rat L6 cells after 72 hrs by Alamar blue assay. Type of data set: cell-based. The following applies: L6, 72 h. The essentials:
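Rat skeletal myoblast L6 cells in an Alamar Blue growth-inhibition assay. Value is the mean of at least 2 measurements.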

In data set [4] the test system is Trypanosoma brucei rhodesiense. Briefly: Antitrypanosomal activity against bloodstream form of Trypanosoma brucei rhodesiense STIB 900 assessed as parasite growth inhibition after 72 hrs by Alamar blue assay. The data set is classed as functional. The following applies: STIB 900, 72 h. Summed up: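 Standard 72 h growth-inhibition assay with STIB 900 bloodstream trypomastigotes and Alamar Blue read-out. Value is the mean of at least 2 measurements.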

Data set [5] is described as follows: Octanol-water intrinsic distribution co-efficient, log D of the compound at 100 uM at pH 7.4 after 16 to 22 hrs by CAMDIS assay. Type of data set: physicochemical. The essentials:
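Octanol/aqueous buffer (pH 7.4) intrinsic distribution coefficient measured in the CAMDIS carrier-mediated distribution system.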

pIC50, pKi: −log10 of the molar value. ≈ marks a conversion by molar mass, not a printed value.

Rhodesain, sequence (Q95PM0 whole entry): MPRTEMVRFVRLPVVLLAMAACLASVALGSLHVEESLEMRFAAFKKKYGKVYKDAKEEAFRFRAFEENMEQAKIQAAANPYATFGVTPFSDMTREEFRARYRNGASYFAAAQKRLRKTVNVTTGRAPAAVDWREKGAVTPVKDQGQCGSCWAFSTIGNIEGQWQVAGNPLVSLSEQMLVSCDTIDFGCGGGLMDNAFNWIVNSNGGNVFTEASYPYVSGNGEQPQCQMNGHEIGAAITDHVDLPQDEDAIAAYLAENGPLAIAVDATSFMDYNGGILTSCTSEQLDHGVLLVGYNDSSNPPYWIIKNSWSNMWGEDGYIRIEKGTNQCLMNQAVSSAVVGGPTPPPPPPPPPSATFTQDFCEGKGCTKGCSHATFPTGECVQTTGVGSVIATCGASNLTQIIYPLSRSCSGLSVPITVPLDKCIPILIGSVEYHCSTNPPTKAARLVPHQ

Turning to `N#CC1(NC(=O)[C@H](Cc2ccc(OC(F)(F)F)c(Cl)c2)NC(=O)c2cnn(-c3ccc(Cl)cc3)n2)CC1`, in data set [1], the Ratio Ki stood at 47. This compound displayed a solubility in data set [2] of under 0.3 µg/mL. The results for the pKi at Procathepsin L and at Rhodesain were 6.33 and 8.00, respectively. Besides, in data set [3], the selectivity ratio is 377. Also, the pIC50 with L6 is 5.08; in data set [4], 7.66.
Turning to `CC(C)C[C@H](NC(=O)c1cnn(-c2ccc(F)cc2)n1)C(=O)NC1(C#N)CC1`, the Ratio Ki in data set [1] was 18 to 507. In addition, the solubility in data set [2] was 42 µg/mL (≈ 109 µM). The compound further yielded a pH-dependent lipophilicity (logD) at 100 µM in data set [5] of 3.3. The pKi at Rhodesain is 7.64. Also, in data set [4], the pIC50 was 5.66.
For the compound `N#CC1(NC(=O)[C@H](Cc2ccc(OC(F)(F)F)c(Cl)c2)NC(=O)c2cnn(C3CCOCC3)n2)CC1`, the Ratio Ki in data set [1] was found to be 6.2. The solubility in data set [2] was 90 µg/mL (≈ 171 µM). In addition, the pKi is 6.95 on Procathepsin L and 7.74 at Rhodesain. In data set [5], the logD at 100 µM came out at 3.33. Further, the pIC50 is under 4.00 in the data set with L6 and 7.89 in data set [4].
Turning to `N#CC1(NC(=O)[C@H](Cc2ccc(OC(F)(F)F)c(Cl)c2)NC(=O)c2cnn(-c3ccc(Br)cc3)n2)CC1`, in data set [1], the Ratio Ki amounted to 43. Also, the solubility in data set [2] was under 0.3 µg/mL. Also, the values for the pKi on Procathepsin L and at Rhodesain were 5.97 and 7.60, respectively. In addition, the selectivity ratio in data set [3] amounted to 271. Besides, the results for the pIC50 (in the data set on L6; in data set [4]) were 5.12 and 7.55, respectively.
Consider `N#CC1(NC(=O)[C@H](Cc2ccc(OCC3CCC3)c(Cl)c2)NC(=O)c2cnn(-c3ccc(F)cc3)n2)CC1`, for which, in data set [1], the Ratio Ki was found to be 20. The solubility in data set [2] is under 0.3 µg/mL. Moreover, the values for the pKi at Procathepsin L and at Rhodesain were 6.50 and 7.80, respectively. Further, the selectivity ratio in data set [3] came to 281. The pIC50 was 5.12 in the data set on L6 and 7.57 in data set [4].
`N#Cc1ccccc1C[C@H](NC(=O)c1cnn(-c2ccc(F)cc2)n1)C(=O)NC1(C#N)CC1`: the Ratio Ki in data set [1] fell in the range of 18 to 507. For the same compound, the pKi at Rhodesain was 6.22 to 8.13.
Turning to `N#CC1(NC(=O)[C@H](Cc2ccc(OC(F)(F)F)c(Cl)c2)NC(=O)c2cnn(C3CCCCC3)n2)CC1`, the Ratio Ki in data set [1] was determined as 6.8. In data set [2], the concentration in solution (solubility) came to 0.3 µg/mL (≈ 0.572 µM). Also, the pKi on Procathepsin L is 7.09; on Rhodesain it was 7.92. Moreover, the selectivity ratio in data set [3] was found to be 5170. The pIC50 in the data set on L6 was 4.51; in data set [4], 8.22.
Consider `N#CC1(NC(=O)[C@H](Cc2cccc(Cl)c2)NC(=O)c2cnn(-c3ccc(F)cc3)n2)CC1`, for which, in data set [1], the Ratio Ki was 18 to 507. At Rhodesain, this compound showed a pKi of 6.22 to 8.13.
The like results for `N#CC1(NC(=O)[C@H](Cc2ccccc2C(F)(F)F)NC(=O)c2cnn(-c3ccc(F)cc3)n2)CC1` were, in that order, 18 to 507 and 6.22 to 8.13.
The corresponding values for `N#CC1(NC(=O)[C@H](Cc2ccccc2)NC(=O)c2cnn(-c3ccc(F)cc3)n2)CC1` are 18 to 507 and 6.22 to 8.13.
As for `N#CC1(NC(=O)[C@H](Cc2ccc(Cl)c(Cl)c2)NC(=O)c2cnn(C3CCOCC3)n2)CC1`, the Ratio Ki in data set [1] was 23. Besides, the negative logarithm of the Ki (pKi) was 7.03 on Procathepsin L and 8.40 at Rhodesain. The pIC50 in the data set on L6 was under 4.00; in data set [4] it was 7.64.
For `N#CC1(NC(=O)[C@H](Cc2ccccc2Cl)NC(=O)c2cnn(-c3ccc(F)cc3)n2)CC1`, in data set [1], the Ratio Ki was in the range of 18 to 507. The same compound had a pKi on Rhodesain of 6.22 to 8.13.
On to `N#CC1(NC(=O)[C@H](Cc2ccc(OC(F)(F)F)c(Cl)c2)NC(=O)c2cnn(C3CC(F)(F)C3)n2)CC1`, for which, in data set [1], the Ratio Ki amounted to 1.5. Besides, in data set [2], the solubility came to 2.2 µg/mL (≈ 4.13 µM). Besides, the pKi on Procathepsin L is 7.12; on Rhodesain, 7.39. The same compound came in with a logD at 100 µM in data set [5] of 3.89. Also, the selectivity ratio in data set [3] was 5560. Besides, the pIC50 was 4.30 with L6 and 8.05 in data set [4].
Turning to `N=C(N)c1ccc(OCCCCCOc2ccc(C(=N)N)cc2)cc1` [PENTAMIDINE], the pIC50 in data set [4] is 8.05.
On to `N#CC1(NC(=O)[C@H](Cc2ccc(OCC3CC3)c(Cl)c2)NC(=O)c2cnn(-c3ccc(F)cc3)n2)CC1`, for which the Ratio Ki in data set [1] fell in the range of 18 to 507. Moreover, the pKi at Procathepsin L was 6.50 to 6.74; on Rhodesain, 7.80 to 8.05. Moreover, the pIC50 in data set [4] is 6.72 to 7.57.
Regarding `Cc1ccc(C(=O)Nc2ccc(S(=O)(=O)O)c3cc(S(=O)(=O)O)cc(S(=O)(=O)O)c23)cc1NC(=O)c1cccc(NC(=O)Nc2cccc(C(=O)Nc3cc(C(=O)Nc4ccc(S(=O)(=O)O)c5cc(S(=O)(=O)O)cc(S(=O)(=O)O)c45)ccc3C)c2)c1` [SURAMIN], in data set [4], the pIC50 was 7.34.
On the same count and under the same terms, as for `CC1CS(=O)(=O)CCN1/N=C/c1ccc([N+](=O)[O-])o1` (stereo not given) [NIFURTIMOX], the figure is 5.84.
For the compound `COCCOc1ccc(C[C@H](NC(=O)c2cnn(-c3ccc(F)cc3)n2)C(=O)NC2(C#N)CC2)cc1Cl`, in data set [1], the Ratio Ki is 18 to 507. The pKi is 6.50 to 6.74 on Procathepsin L and 7.80 to 8.05 at Rhodesain. Besides, the pIC50 in data set [4] is 6.72 to 7.57.
With `CSc1ccc(OCc2ncc([N+](=O)[O-])n2C)cc1` [FEXINIDAZOLE], the pIC50 in data set [4] is 5.53 to 5.77.
As to `N#CC1(NC(=O)[C@H](Cc2ccc(OCc3ccccc3)cc2)NC(=O)c2cnn(-c3ccc(F)cc3)n2)CC1`, in data set [1], the Ratio Ki came out at 87. This compound also showed a solubility in data set [2] of under 0.3 µg/mL. Besides, the pKi at Procathepsin L was 5.83; on Rhodesain, 7.77. Also, the pIC50 is under 5.00 in the data set with L6 and 7.72 in data set [4].
For `N#CC1(NC(=O)[C@H](Cc2ccc(OC(F)(F)F)c(Cl)c2)NC(=O)c2cnn(C3CCC3)n2)CC1`, the Ratio Ki in data set [1] was determined as 1. Further, the concentration in solution in data set [2] (solubility) was 11 µg/mL (≈ 22.1 µM). Further, the pKi at Procathepsin L and at Rhodesain was 7.96 each time. Moreover, in data set [5], the logD at 100 µM amounted to 3.88. Further, the selectivity ratio in data set [3] was 48000. Besides, the pIC50 with L6 is 4.32; in data set [4] it was 9.00.
As for `N#CC1(NC(=O)[C@H](Cc2ccc(Cl)c(Cl)c2)NC(=O)c2cnn(C3CCC3)n2)CC1`, the Ratio Ki in data set [1] was found to be 0.1. In addition, the pKi at Procathepsin L was 8.15; on Rhodesain it was 7.15. Besides, the selectivity ratio in data set [3] is 14600. Further, the values for the pIC50 (in the data set on L6; in data set [4]) were 4.24 and 8.40, respectively.
As to `N#CC1(NC(=O)[C@H](Cc2ccc(Cl)cc2)NC(=O)c2cnn(-c3ccc(F)cc3)n2)CC1`, the Ratio Ki in data set [1] turned out to be 507. Moreover, the solubility in data set [2] is under 0.3 µg/mL. Also, the results for the pKi at Procathepsin L and at Rhodesain were 5.82 and 8.52, respectively. In data set [5], the logD at 100 µM stood at 3.97. The pIC50 in the data set with L6 was under 5.00; in data set [4] it was 8.22.
As for `N#Cc1ccc(C[C@H](NC(=O)c2cnn(-c3ccc(F)cc3)n2)C(=O)NC2(C#N)CC2)cc1Cl`, the Ratio Ki in data set [1] amounted to 36. Moreover, the solubility in data set [2] is under 0.3 µg/mL. Besides, the pKi on Procathepsin L was 6.60; on Rhodesain, 8.15. The logD at 100 µM in data set [5] was determined as 3.63. In addition, the results for the pIC50 (with L6; in data set [4]) were under 5.00 and 8.22, respectively.
Turning to `CSc1ccc(-n2ncc(C(=O)N[C@@H](Cc3ccc(OC(F)(F)F)c(Cl)c3)C(=O)NC3(C#N)CC3)n2)cc1`, the Ratio Ki in data set [1] stood at 59. Moreover, the solubility in data set [2] was under 0.3 µg/mL. The results for the pKi at Procathepsin L and at Rhodesain were 5.95 and 7.72, respectively. The figures for the pIC50 (in the data set on L6; in data set [4]) were under 5.00 and 7.17, respectively.

The values are drawn from ChEMBL document CHEMBL4043300, “2 H-1,2,3-Triazole-Based Dipeptidyl Nitriles: Potent, Selective, and Trypanocidal Rhodesain Inhibitors by Structure-Based Design” (J Med Chem, 2018).
